# In ChEMBL document CHEMBL4017526, “Nanomolar Inhibitors of Glycogen Phosphorylase Based on β-d-Glucosaminyl Heterocycles: A Combined Synthetic, Enzyme Kinetic, and Protein Crystallography Study” (J Med Chem, 2017):
# The source made the active and inactive calls. The calls are words filed in the database; no cut-off is given here.
# Tests used:
# [1] = biological target: T1, Glycogen phosphorylase, muscle form (Oryctolagus cuniculus, UniProt P00489); assay: Competitive inhibition of rabbit muscle glycogen phosphorylase-a in presence of varying levels of glucose-1-phosphate and constant concentration of glycogen and AMP preincubated for 15 mins with AMP and glycogen followed by glucose-1-phosphate addition by Lineweaver-Burk plot method
# T1 sequence (P00489 whole entry): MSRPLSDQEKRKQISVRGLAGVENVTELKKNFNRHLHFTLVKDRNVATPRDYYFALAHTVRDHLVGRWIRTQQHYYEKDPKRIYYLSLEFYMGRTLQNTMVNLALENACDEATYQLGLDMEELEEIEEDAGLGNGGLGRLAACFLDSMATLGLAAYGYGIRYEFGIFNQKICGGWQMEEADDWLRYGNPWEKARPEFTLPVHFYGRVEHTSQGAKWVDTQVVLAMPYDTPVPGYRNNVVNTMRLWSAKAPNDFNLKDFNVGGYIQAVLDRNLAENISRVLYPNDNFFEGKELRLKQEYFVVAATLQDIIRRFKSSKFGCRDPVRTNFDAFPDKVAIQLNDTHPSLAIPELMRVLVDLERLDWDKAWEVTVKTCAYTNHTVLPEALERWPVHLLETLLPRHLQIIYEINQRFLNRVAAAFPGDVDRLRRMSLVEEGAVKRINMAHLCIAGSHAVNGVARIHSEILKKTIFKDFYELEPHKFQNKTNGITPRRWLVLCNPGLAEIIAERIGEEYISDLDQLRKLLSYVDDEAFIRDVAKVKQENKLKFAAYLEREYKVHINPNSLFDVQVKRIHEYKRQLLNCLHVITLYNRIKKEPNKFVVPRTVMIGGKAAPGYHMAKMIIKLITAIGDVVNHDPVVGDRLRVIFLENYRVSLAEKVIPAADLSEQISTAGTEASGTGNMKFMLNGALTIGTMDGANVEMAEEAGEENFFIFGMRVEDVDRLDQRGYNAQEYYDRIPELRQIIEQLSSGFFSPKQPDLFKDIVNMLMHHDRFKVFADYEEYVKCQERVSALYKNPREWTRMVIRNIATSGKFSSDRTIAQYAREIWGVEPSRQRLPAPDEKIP
# Method in brief: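 Rabbit muscle GPa at 3 μg/mL, 30 °C, synthesis direction. Medium: 30 mM imidazole/HCl pH 6.8, 60 mM KCl, 0.6 mM EDTA, 0.6 mM DTT, 0.2% glycogen. Enzyme–glycogen preincubated 15 min before Glc-1-P start. Samples at 1, 2, 3, 4 min quenched in SDS; phosphate measured at 850 nm. Ki derived from 1/v vs inhibitor concentration; three independent runs, mean ± SD.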
# [2] = biological target: T2, Glycogen phosphorylase, liver form (Homo sapiens, UniProt P06737); assay: Competitive inhibition of 6xHis-tagged human liver glycogen phosphorylase-a expressed in Escherichia coli BL21 Gold (DE3) assessed as release of inorganic phosphate using varying levels of glucose-1-phosphate and constant concentration of AMP and glycogen preincubated for 15 mins with AMP and glycogen followed by glucose-1-phosphate addition by Lineweaver-Burk plot method
# T2 sequence (P06737 whole entry): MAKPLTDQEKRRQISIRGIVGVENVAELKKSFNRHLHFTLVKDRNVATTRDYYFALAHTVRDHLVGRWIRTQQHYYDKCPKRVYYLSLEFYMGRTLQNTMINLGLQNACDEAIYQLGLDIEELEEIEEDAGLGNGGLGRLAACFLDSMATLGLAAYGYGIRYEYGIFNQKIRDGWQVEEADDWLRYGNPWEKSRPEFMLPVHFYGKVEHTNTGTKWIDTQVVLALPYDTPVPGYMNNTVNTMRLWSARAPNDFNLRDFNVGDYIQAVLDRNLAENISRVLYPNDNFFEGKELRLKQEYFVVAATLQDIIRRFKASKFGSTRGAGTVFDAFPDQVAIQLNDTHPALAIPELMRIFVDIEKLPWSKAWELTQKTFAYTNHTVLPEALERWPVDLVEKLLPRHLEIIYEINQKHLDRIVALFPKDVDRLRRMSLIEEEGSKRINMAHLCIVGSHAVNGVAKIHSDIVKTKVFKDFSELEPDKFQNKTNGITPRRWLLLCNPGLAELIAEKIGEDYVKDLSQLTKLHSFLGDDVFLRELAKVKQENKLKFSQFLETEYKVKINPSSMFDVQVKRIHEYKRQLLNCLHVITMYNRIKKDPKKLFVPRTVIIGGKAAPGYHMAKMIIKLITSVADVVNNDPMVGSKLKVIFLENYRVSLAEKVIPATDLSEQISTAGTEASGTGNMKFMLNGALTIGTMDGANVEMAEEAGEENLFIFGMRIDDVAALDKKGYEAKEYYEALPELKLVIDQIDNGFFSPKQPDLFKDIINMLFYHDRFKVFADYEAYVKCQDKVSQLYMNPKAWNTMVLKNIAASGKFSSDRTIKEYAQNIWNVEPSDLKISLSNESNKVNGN
# [3] = biological target: T1, Glycogen phosphorylase, muscle form; assay: Competitive inhibition of rabbit muscle glycogen phosphorylase-b in presence of varying levels of glucose-1-phosphate and constant concentration of glycogen and AMP preincubated for 15 mins with AMP and glycogen followed by glucose-1-phosphate addition by Lineweaver-Burk plot method
# Method in brief: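 Rabbit skeletal muscle GPb, 3 μg/mL, at 30 °C in the glycogen-synthesis direction. Buffer: 30 mM imidazole/HCl pH 6.8, 60 mM KCl, 0.6 mM EDTA, 0.6 mM DTT, 0.2% glycogen, 1 mM AMP. Glc-1-P at 2, 3, 4, 6 or 10 mM, added after 15 min enzyme–glycogen preincubation. Pi read at 850 nm by molybdate method from 1–4 min samples. Ki from 1/v vs [inhibitor]; three independent experiments, mean ± SD.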
# [4] = biological target: T1, Glycogen phosphorylase, muscle form; assay: Inhibition of rabbit muscle glycogen phosphorylase
# [5] = biological target: T1, Glycogen phosphorylase, muscle form
# [6] = biological target: T2, Glycogen phosphorylase, liver form; assay: Competitive inhibition of human liver glycogen phosphorylase-a assessed as release of inorganic phosphate using varying levels of glucose-1-phosphate and constant concentration of AMP and glycogen preincubated for 15 mins with AMP and glycogen followed by glucose-1-phosphate addition
# [7] = biological target: T3, Glycogen phosphorylase, muscle form (Oryctolagus cuniculus) (UniProt P00489); assay: Competitive inhibition of rabbit muscle glycogen phosphorylase-b at 625 uM in presence of varying levels of glucose-1-phosphate and constant concentration of glycogen and AMP preincubated for 15 mins with AMP and glycogen followed by glucose-1-phosphate addition by Lineweaver-Burk plot method
# T3 sequence (whole entry): T1 sequence (P00489 whole entry)
Ki [1] [µM],Ki [2] [µM],Ki [3] [µM],SMILES,also measured
3.11,2.73,2.67,N[C@@H]1[C@@H](O)[C@H](O)[C@@H](CO)O[C@H]1c1nc(-c2ccccc2)c[nH]1,–
–,–,354,N[C@@H]1[C@@H](O)[C@H](O)[C@@H](CO)O[C@H]1n1cc(-c2ccc3ccccc3c2)nn1,–
–,–,–,O[C@@H]1[C@@H](O)[C@H](c2nc(-c3ccc4ccccc4c3)n[nH]2)OC[C@H]1O,Ki [4]: 491 µM
5.3,7.6,4.8,N[C@@H]1[C@@H](O)[C@H](O)[C@@H](CO)O[C@H]1c1nc(-c2ccc3ccccc3c2)n[nH]1,–
–,–,–,O=c1[nH]c(=O)n([C@@H]2O[C@H](CO)[C@@H](O)[C@@H](CO)[C@H]2O)cc1F,Ki [5]: 27.1 µM
–,–,–,O[C@@H]1[C@@H](O)[C@H](c2nc(-c3ccc4ccccc4c3)c[nH]2)OC[C@H]1O,Ki [4]: 100 µM
0.125,0.143,0.191,N[C@@H]1[C@@H](O)[C@H](O)[C@@H](CO)O[C@H]1c1nc(-c2ccc3ccccc3c2)c[nH]1,–
–,–,–,OC[C@H]1O[C@@H](c2nnc(-c3ccccc3)[nH]2)[C@H](O)[C@@H](O)[C@@H]1O,Ki [6]: 1.35 µM
–,–,107,N[C@@H]1[C@@H](O)[C@H](O)[C@@H](CO)O[C@H]1c1nc2ccccc2[nH]1,–
–,–,–,O[C@@H]1[C@@H](O)[C@H](c2nc(-c3ccccc3)c[nH]2)OC[C@H]1O,Ki [4]: 800 µM
–,–,–,O=c1[nH]c(=O)n([C@@H]2O[C@H](CO)[C@@H](O)[C@H](O)[C@H]2O)cc1F,Ki [5]: 5.5 to 7.9 µM
–,–,–,N[C@@H]1[C@@H](O)[C@H](O)[C@@H](CO)O[C@H]1n1cc(-c2ccccc2)nn1,inhibition [7]: inactive
30.2,30.8,35.2,N[C@@H]1[C@@H](O)[C@H](O)[C@@H](CO)O[C@H]1c1nc(-c2ccccc2)n[nH]1,–
